Usually IC50 stands for the concentration that inhibits the measured activity by half. A lower IC50 goes with greater potency in that assay.

For one assay, the system named is B16. The assay is described as follows: Concentration that reduces the number of colonies formed by 50% in a clonogenic assay with B16 mouse melanoma cells. It is filed as functional, cell-based. In outline:
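B16 melanoma F10 monolayers were grown in MEM with 10% calf serum. Cells were plated at 5000/plate and attached overnight. They were exposed to compound for 2 h, diluted from a 2 mM ethanol stock into MEM, then washed with PBS. Colonies of more than 50 cells were grown for 5 days at 37 °C and stained with crystal violet, in triplicate. IC50 is the 50% reduction in colonies versus controls.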

Assay [1] relates to P388. Put plainly: Concentration that reduces the number of colonies formed by 50% in a clonogenic assay with P388 leukemia cells. It is filed as functional, cell-based, Mus musculus. In outline: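 P388 cells were kept in suspension culture. Colony-forming assay was run in 0.17% agarose, with colony formation and IC50 (50% reduction in colonies versus controls) measured as in the B16 assay. That assay used a 2 h exposure and 5 days of colony growth.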

The subject of the next assay is Mus musculus. The assay is described as follows: Maximally tolerated dose (MTD) in tumor bearing mice on a daily times 5 ip regimen. The class given is functional, organism-based. In outline:
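B6D2F1 mice inoculated ip with 10^6 P388 leukemia cells, randomized into groups of six after the inoculum was checked sterile in thioglycolate broth. Dosing ip on days 1-5, starting 24 h after inoculation. Vehicle was DMA, ethanol and Cremophor (10% final), diluted with saline for lower doses and prepared just before injection. Mortality monitored daily up to 45 days.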

Assay [2] deals with P388. Put plainly: Antitumor activity expressed as increase in median life span (ILS) measured in mice inoculated (ip) with P388 leukemia cells. The class given is functional, organism-based. The conditions noted are these: Mus musculus. In outline:
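Mice B6D2F1, inoculated ip with 10^6 P388 leukemia cells. After 24 h, with the inoculum confirmed free of bacteria by thioglycolate broth, mice were randomized into groups of six. Dosing was ip on days 1-5. The vehicle held DMA, ethanol and Cremophor at 10% final, with dilutions in saline. Mice were monitored daily for 45 days. ILS is the % increase in MST over untreated controls. The value reported is the maximum ILS from dose-response studies bracketing the maximally tolerated dose.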

In assay [3] the test system is P388. Put plainly: Ratio of in vitro cytotoxic potency in P388 / B16 cell lines. The class given is functional, cell-based. The conditions noted are these: Mus musculus. In outline:
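Ratio of IC50 in the P388 colony-forming assay (0.17% agarose) to IC50 in the B16 clonogenic assay. Both assays used a 2 h drug exposure and counted colonies against controls.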

Regarding “GOLD SODIUM THIOMALATE [listing 1 of 2 here]”, the IC50 in the assay on B16 came to 60 µM; in the assay with P388 [1] it was 100 µM.

The substance “GOLD SODIUM THIOMALATE [listing 2 of 2 here]” displayed an MTD with Mus musculus of 300 µM/kg. This substance returned an ILSmax in the assay on P388 [2] of 24%. Besides, in the assay with P388 [3], the Ratio worked out at 1.67.
